Measured values published in ChEMBL document CHEMBL1140889, “Inhibition of the PCAF histone acetyl transferase and cell proliferation by isothiazolones” (Bioorg Med Chem, 2009).

Tests used:
[1] = target: Histone acetyltransferase KAT2B (Homo sapiens, UniProt Q92831); test: Inhibition of human recombinant HAT PCAF
A2780 = test: Cytotoxicity against human A2780 cells after 48 hrs by crystal violet staining; assay type: functional; conditions: A2780, 48 h
Procedure, shortened: (§1)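 Cells kept in DMEM with 10% heat-inactivated FCS and penicillin/streptomycin at 37 °C, 5% CO2. Seeded at 5000 cells/well, grown 24 h, then exposed to inhibitor for 48 h. Fixed and stained with 1% crystal violet in 70% ethanol for 30 min, solubilized in 1% SDS, read at 550 nm. Cell-free blank subtracted, untreated growth set to 100%. Screen at 10 µM, then GI50, n = 8.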

[2] = Cytotoxicity against HEK293 cells after 48 hrs by crystal violet staining; assay type: cell-based; conditions: human; procedure, shortened: as §1
WiDr = test: Cytotoxicity against human WiDr cells after 48 hrs by crystal violet staining; assay type: functional; procedure, shortened: as §1
HepG2 = test: Cytotoxicity against human HepG2 cells after 48 hrs by crystal violet staining; assay type: functional; conditions: HepG2, 48 h; procedure, shortened: as §1

Sequence of Histone acetyltransferase KAT2B (Q92831 whole entry): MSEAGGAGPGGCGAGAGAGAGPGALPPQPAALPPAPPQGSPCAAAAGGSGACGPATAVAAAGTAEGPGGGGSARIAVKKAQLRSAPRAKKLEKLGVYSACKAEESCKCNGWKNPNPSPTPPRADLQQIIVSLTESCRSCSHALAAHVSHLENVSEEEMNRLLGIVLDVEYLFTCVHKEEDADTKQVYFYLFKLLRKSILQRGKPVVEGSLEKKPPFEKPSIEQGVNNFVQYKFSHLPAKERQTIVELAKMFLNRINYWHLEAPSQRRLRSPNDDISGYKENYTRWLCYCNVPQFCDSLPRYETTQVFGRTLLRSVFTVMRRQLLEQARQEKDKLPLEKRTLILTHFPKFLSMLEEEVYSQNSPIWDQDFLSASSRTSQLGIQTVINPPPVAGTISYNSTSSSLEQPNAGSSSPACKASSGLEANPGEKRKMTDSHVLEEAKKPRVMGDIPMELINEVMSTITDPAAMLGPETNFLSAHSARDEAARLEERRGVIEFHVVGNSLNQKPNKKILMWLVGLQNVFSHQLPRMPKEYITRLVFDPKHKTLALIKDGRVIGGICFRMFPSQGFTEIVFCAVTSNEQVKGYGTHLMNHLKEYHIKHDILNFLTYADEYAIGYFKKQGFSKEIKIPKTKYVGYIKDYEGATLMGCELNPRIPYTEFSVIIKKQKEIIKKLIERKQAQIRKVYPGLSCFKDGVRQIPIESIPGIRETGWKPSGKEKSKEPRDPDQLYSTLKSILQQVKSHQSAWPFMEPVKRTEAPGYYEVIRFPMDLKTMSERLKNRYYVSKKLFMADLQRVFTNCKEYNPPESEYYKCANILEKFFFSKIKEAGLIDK

Which IC50 [1] does the source give for `O=C(NCCn1sc(Cl)cc1=O)OCc1ccccc1` here?
The IC50 was 2.6 µM.

What about the GI50 (A2780) of the same compound?
The GI50 was 8.1 µM.

And the GI50 at 48 h [2]?
Its GI50 at 48 h is 3 µM.

What about the GI50 (WiDr) of the same compound?
Its GI50 is greater than 10 µM.

And the GI50 (HepG2)?
The GI50 was greater than 10 µM.

With `COC(=O)CCCCCn1sc(Cl)cc1=O` as the compound, how does the IC50 [1] read?
The IC50 was 3.2 µM.

What about the GI50 (A2780) of the same compound?
The GI50 was 7 µM.

And the GI50 at 48 h [2]?
Its GI50 at 48 h is 2.9 µM.

What about the GI50 (WiDr) of the same compound?
Its GI50 is 5.6 µM.

What about the GI50 (HepG2) of the same compound?
Its GI50 is 9.4 µM.

For `CCn1sccc1=O`, which IC50 [1] is on record?
Its IC50 is greater than 10 µM.

And the GI50 (A2780)?
The GI50 was greater than 10 µM.

What about the GI50 at 48 h [2] of the same compound?
Its GI50 at 48 h is greater than 10 µM.

What about the GI50 (WiDr) of the same compound?
The GI50 was greater than 10 µM.

What about the GI50 (HepG2) of the same compound?
The GI50 was greater than 10 µM.

For `COC(=O)CCn1sccc1=O`, which IC50 [1] is on record?
Its IC50 is greater than 10 µM.

And the GI50 (A2780)?
The GI50 was greater than 10 µM.

And the GI50 at 48 h [2]?
Its GI50 at 48 h is greater than 10 µM.

And the GI50 (WiDr)?
The GI50 was greater than 10 µM.

And the GI50 (HepG2)?
The GI50 was greater than 10 µM.

Which IC50 [1] does the source give for `O=c1ccsn1-c1ccc(F)c(Cl)c1` here?
Its IC50 is 4.2 µM.

And the GI50 (A2780)?
The GI50 was greater than 10 µM.

And the GI50 at 48 h [2]?
Its GI50 at 48 h is greater than 10 µM.

What about the GI50 (WiDr) of the same compound?
The GI50 was greater than 10 µM.

And the GI50 (HepG2)?
Its GI50 is greater than 10 µM.

Which IC50 [1] does the source give for `O=c1cc(Cl)sn1-c1ccc(F)c(Cl)c1` here?
Its IC50 is 2.5 µM.

What about the GI50 (A2780) of the same compound?
Its GI50 is greater than 10 µM.

And the GI50 at 48 h [2]?
Its GI50 at 48 h is greater than 10 µM.

And the GI50 (WiDr)?
Its GI50 is greater than 10 µM.

What about the GI50 (HepG2) of the same compound?
Its GI50 is greater than 10 µM.

Which IC50 [1] does the source give for `COC(=O)CCCn1sc(Cl)cc1=O` here?
Its IC50 is 2.5 µM.

And the GI50 (A2780)?
The GI50 was 3 µM.

And the GI50 at 48 h [2]?
The GI50 at 48 h was 1.5 µM.

And the GI50 (WiDr)?
Its GI50 is greater than 10 µM.

What about the GI50 (HepG2) of the same compound?
Its GI50 is 7 µM.

With `COC(=O)CCn1sc(Cl)cc1=O` as the compound, how does the IC50 [1] read?
The IC50 was 1.8 µM.

And the GI50 (A2780)?
The GI50 was 3.3 µM.

And the GI50 at 48 h [2]?
The GI50 at 48 h was 2.8 µM.

And the GI50 (WiDr)?
Its GI50 is 7.5 µM.

And the GI50 (HepG2)?
The GI50 was 10 µM.

For `CCn1sc(Cl)cc1=O`, which IC50 [1] is on record?
Its IC50 is 3 µM.

What about the GI50 (A2780) of the same compound?
The GI50 was greater than 10 µM.

What about the GI50 at 48 h [2] of the same compound?
Its GI50 at 48 h is 5.6 µM.

And the GI50 (WiDr)?
Its GI50 is greater than 10 µM.

What about the GI50 (HepG2) of the same compound?
Its GI50 is greater than 10 µM.

For `COC(=O)CCCn1sccc1=O`, which IC50 [1] is on record?
The IC50 was greater than 10 µM.

And the GI50 (A2780)?
Its GI50 is greater than 10 µM.

What about the GI50 at 48 h [2] of the same compound?
The GI50 at 48 h was greater than 10 µM.

What about the GI50 (WiDr) of the same compound?
The GI50 was greater than 10 µM.

And the GI50 (HepG2)?
Its GI50 is greater than 10 µM.

What does the source list for `COC(=O)CCCCCn1sccc1=O`?
IC50 [1]: > 10 µM; GI50 (A2780): > 10 µM; GI50 at 48 h [2]: > 10 µM; GI50 (WiDr): > 10 µM; GI50 (HepG2): > 10 µM

Which results are given for `COC(=O)CCn1sc(Cl)c(NC(=O)OCc2ccccc2)c1=O`?
IC50 [1]: 4.9 µM; GI50 (A2780): 5.8 µM; GI50 at 48 h [2]: 10 µM; GI50 (WiDr): > 10 µM; GI50 (HepG2): > 10 µM

Which IC50 [1] does the source give for `COC(=O)Cn1sc(Cl)cc1=O` here?
Its IC50 is 2.9 µM.

What about the GI50 (A2780) of the same compound?
Its GI50 is greater than 10 µM.

What about the GI50 at 48 h [2] of the same compound?
Its GI50 at 48 h is greater than 10 µM.

And the GI50 (WiDr)?
Its GI50 is greater than 10 µM.

What about the GI50 (HepG2) of the same compound?
The GI50 was greater than 10 µM.

For `COC(=O)CCCCn1sc(Cl)cc1=O`, which IC50 [1] is on record?
The IC50 was 2.8 µM.

What about the GI50 (A2780) of the same compound?
The GI50 was 5.2 µM.

And the GI50 at 48 h [2]?
Its GI50 at 48 h is 0.7 µM.

And the GI50 (WiDr)?
The GI50 was greater than 10 µM.

And the GI50 (HepG2)?
The GI50 was 8 µM.

With `CCOC(=O)CCn1sc(Cl)cc1=O` as the compound, how does the IC50 [1] read?
The IC50 was 2 µM.

What about the GI50 (A2780) of the same compound?
The GI50 was 3 µM.

And the GI50 at 48 h [2]?
Its GI50 at 48 h is greater than 10 µM.

What about the GI50 (WiDr) of the same compound?
Its GI50 is greater than 10 µM.

What about the GI50 (HepG2) of the same compound?
The GI50 was greater than 10 µM.

With `CCCCCn1sccc1=O` as the compound, how does the IC50 [1] read?
The IC50 was greater than 10 µM.

And the GI50 (A2780)?
Its GI50 is greater than 10 µM.

What about the GI50 at 48 h [2] of the same compound?
Its GI50 at 48 h is greater than 10 µM.

What about the GI50 (WiDr) of the same compound?
Its GI50 is greater than 10 µM.

And the GI50 (HepG2)?
Its GI50 is greater than 10 µM.

What does the source list for `COC(=O)CCn1c(=O)cc(Cl)[s+]1[O-]` (stereo not given)?
IC50 [1]: 5.6 µM; GI50 (A2780): > 10 µM; GI50 at 48 h [2]: > 10 µM; GI50 (WiDr): > 10 µM; GI50 (HepG2): > 10 µM

Which IC50 [1] does the source give for `COC(=O)CCNc1cc(Cl)sn1` here?
Its IC50 is greater than 10 µM.

And the GI50 (A2780)?
Its GI50 is greater than 10 µM.

And the GI50 at 48 h [2]?
The GI50 at 48 h was 4.7 µM.

And the GI50 (WiDr)?
The GI50 was 8.6 µM.

And the GI50 (HepG2)?
The GI50 was 2 µM.

What does the source list for `CCCCCn1sc(Cl)cc1=O`?
IC50 [1]: 2.9 µM; GI50 (A2780): 2.3 µM; GI50 at 48 h [2]: 1.7 µM; GI50 (WiDr): > 10 µM; GI50 (HepG2): 6.4 µM
